Where no end group is shown, it is not given here.
B1: Ube2g2 (enzyme)
chain: MAGTALKRLMAEYKQLTLNPPEGIVAGPMNEENFFEWEALIMGPEDTCFEFGVFPAILSFPLDYPLSPPKMRFTCEMFHPNIYPDGRVCISILHAPGDDPMGYESSAERWSPVQSVEKILLSVVSMLAEPNDESGANVDASKMWRDDREQFYKIAKQIVQKSLGL
B2: gp78 RING finger (aa 313-380) (domain or fragment, human, UniProt Q9UKV5 313-380, looked up)
chain: KNYLRVVGNMEARFAVATPEELAVNNDDCAICWDSMQAARKLPCGHLFHNSCLRSWLEQDTSCPTCRM
B3: G2BR peptide (Ube2g2 binding region of gp78, amino acids 574-600) (peptide, UniProt Q9UKV5 574-600, looked up)
peptide: SADERQRMLVQRKDELLQQARKRFLNK

Key:
[1] = test system: Ube2g2Δ96-108; experiment: Ubiquitin loading of Ube2g2Δ96-108; type: biochemical; settings: Ube2g2Δ96-108, printed 'almost 75%'; 4 μM G2BR, 30°C
[2] = target: T1, Ube2g2 (Homo sapiens, UniProt P60604); experiment: ITC of Ube2g2 with G2BR peptides; type: binding
T1 sequence (P60604 1-165): B1 chain

[3] = test system: GST-gp78CΔ577-643; experiment: Autoubiquitylation of GST-gp78CΔ577-643 with Ube2g2; type: biochemical, human; settings: GST-gp78CΔ577-643, bead-bound, Ube2g2, E1; anti-ubiquitin immunoblot
Method in brief: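 Glutathione Sepharose-bound GST fusion of the gp78 cytoplasmic tail truncated at aa 577, at the start of the G2BR, is incubated 90 min with Ube2g2 and E1, with or without synthetic or recombinant G2BR-derived peptides added in trans. After washing, ubiquitylated bead-bound material is resolved by SDS-PAGE and immunoblotted with anti-ubiquitin.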

[4] = target: T2, Ube2g2:G2BR complex (Homo sapiens, UniProt P60604+Q9UKV5); experiment: NMR titration of Ube2g2:G2BR complex with gp78 RING finger; type: binding; settings: for NMR Exchange timescale: Ube2g2:G2BR complex, pH 7.5, 25°C
T2 sequence (P60604 1-165): B1 chain
T2 sequence (Q9UKV5 574-600 partner limits assumed): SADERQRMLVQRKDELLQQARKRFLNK
Method in brief: (§1)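 Purified gp78 RING finger is titrated into free Ube2g2 or the Ube2g2:G2BR complex in 50 mM Tris, 2 mM TCEP, pH 7.5, at 25°C, using 600 and 800 MHz spectrometers. Shifts of Ube2g2 peaks from free toward bound positions are followed. Kd comes from fitting peak positions against ligand:protein concentration.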

[5] = test system: gp78 RING finger; experiment: Binding of G2BR to gp78 RING finger; parameters: species or system human; settings: in the gp78 RING finger:Ube2g2:G2BR complex, separate binding experiments
[6] = target: T1, Ube2g2; experiment: NMR titration of Ube2g2 with G2BR peptides; type: binding; settings: peptide with Ube2g2, 50 mM Tris, 2 mM TCEP, pH 7.5, 25°C
Method in brief: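 Samples are in 50 mM Tris, 2 mM TCEP, pH 7.5, run at 25°C on 600 and 800 MHz spectrometers with triple-resonance cryoprobes. G2BR peptide is titrated into Ube2g2 and chemical shift perturbations of Ube2g2 resonances are mapped, backed by intermolecular NOESY, to define the binding surface.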

[7] = test system: UbcH5B; experiment: Ubiquitylation by HsHRD1, Trc8 and GST-gp78CΔ577-643 with UbcH5B as E2; type: biochemical; settings: HsHRD1, Trc8 and GST-gp78CΔ577-643, UbcH5B as E2, G2BR added
Method in brief: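 GST fusions of the HsHRD1 or Trc8 cytoplasmic tails, or of truncated gp78, were bound to glutathione Sepharose. They were incubated 90 min with E1 and the indicated E2, with or without the indicated peptides. Beads were then washed, and bead-bound ubiquitylated material was resolved by SDS-PAGE and immunoblotted with anti-ubiquitin.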

[8] = test system: Ub-GFP-His6; experiment: Ubiquitylation of Ub-GFP-His6 by gp78 cytoplasmic domain constructs; type: biochemical; settings: ~500 nM Ub-GFP-His6, Flag-tagged ubiquitin
Method in brief: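 Purified, bacterially expressed Ub-GFP-His6 (~500 nM) served as substrate for glutathione Sepharose-bound GST-gp78 lacking aa 577-643. Reactions were stopped with 2% SDS (final). After 10 min, samples were diluted to 0.1% SDS with 8 M urea in 50 mM Tris pH 7.4. Substrate was recovered on Ni2+ beads, washed, eluted and resolved by SDS-PAGE. In controls, substrate was added after termination; some reactions ran 60 min.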

[9] = test system: Ube2g2:RING finger; experiment: Fraction of Ube2g2 bound to gp78 RING finger in discharge reactions; type: binding; settings: 8 μM gp78 RING finger, peptide 4 μM
[10] = target: T1, Ube2g2; experiment: Ubiquitin loading of Ube2g2; type: biochemical
[11] = test system: Ube2g2Δ96-108; experiment: Binding of G2BR to Ube2g2Δ96-108
[12] = target: UbcH5C; settings: ref Brzovic et al., 2006; cited from earlier work
[13] = target: Ube2g2 (UniProt P60604); experiment: ITC
[14] = target: Ube2g2:G2BRΔN complex (UniProt P60604); experiment: NMR titration
[15] = target: Ube2g2 (UniProt P60604); experiment: NMR titration
[16] = target: B3; experiment: NMR titration
[17] = target: T3, Ube2g2:G2BR complex ( | human, UniProt P60604 1-165; Q9UKV5 574-600); experiment: NMR titration
T3 sequence 1: B1 chain
T3 sequence 2: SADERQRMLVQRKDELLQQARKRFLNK

[18] = target: B1; experiment: NMR titration
[19] = target: Ube2g2~Ub (Homo sapiens, UniProt P60604); experiment: Discharge of ubiquitin from Ube2g2~Ub; type: biochemical; settings: 8 μM gp78 RING finger, Ub 80 μM, 50 mM Tris pH 7.4, 25°C
[20] = target: Ube2g2:G2BRΔN; experiment: NMR titration of Ube2g2:G2BRΔN complex with gp78 RING finger; type: binding; settings: Ube2g2 in presence of G2BRΔN, pH 7.5, 25°C
Method in brief: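 For the NMR titration, samples were in 50 mM Tris, 2 mM TCEP, pH 7.5, at 25°C, on 600 and 800 MHz spectrometers with cryoprobes. gp78 RING finger was added stepwise, and Ube2g2 peak shifts from the free toward the bound position were followed. Kd was obtained by fitting peak positions against ligand:protein concentration ratio.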

[21] = target: T1, Ube2g2; experiment: NMR titration of Ube2g2 with gp78 RING finger; type: binding; settings: Ube2g2 without G2BR, pH 7.5, 25°C
Method in brief: as §1

[22] = target: B1; experiment: ITC
[23] = target: B1; experiment: NMR titration; remark: listed apart in the source
[24] = target: B1; experiment: ITC; remark: listed apart in the source

Q: Which “decrease of the G2BR effect on ubiquitin loading by deletion of aa 96-108” value [1] does the source give for SADERQRMLVQRKDELLQQARKRFLNK [G2BR] here?
A: ~75%

Q: And the “ΔG (free energy change)” value ([2]; ITC, 25°C)?
A: -10.45 kcal/mol

Q: What about the ΔH ([2]; ITC, 25°C) of the same molecule?
A: -56.3(±0.01) kJ mol^-1

Q: And the ΔS ([2]; ITC, 25°C)?
A: -41.8(±0.04) J K^-1 mol^-1T^-1

Q: And the “higher affinity for Ube2g2 of G2BR than of ubiquitin” value ([2]; versus ubiquitin (~300 μM))?
A: over 10,000 fold

Q: And the “effect of peptide in trans on ubiquitylation of truncated gp78” value [3]?
A: marked increase in ubiquitylation of truncated gp78

Q: What about the “increase in affinity between the E2 and RING finger caused by G2BR binding” value ([4]; Ube2g2:G2BR versus Ube2g2, abstract) of the same molecule?
A: ~ 50 fold

Q: What about the “RING finger - G2BR direct interaction” value [5] of the same molecule?
A: do not directly interact

Q: What about the “NMR Exchange timescale” value [6] of the same molecule?
A: slow exchange and slow

Q: What about the “effect on ubiquitylation with UbcH5B” value [7] of the same molecule?
A: not increased

Q: What about the “effect of G2BR on ubiquitylation of Ub-GFP-His6 by GST-gp78CΔ577-643” value [8] of the same molecule?
A: substantially increased

Q: What about the “Ube2g2 bound (Ube2g2:RING finger)” value [9] of the same molecule?
A: > 50%

Q: And the “E2 loading with ubiquitin” value ([10]; 12°C, with G2BR)?
A: almost no detectable loading

Q: What about the “effect on rate of E2 loading with ubiquitin” value ([10]; 30°C, 4 μM (saturating) peptide, 100 nM E1, Ub K0, versus Scr, average of two experiments) of the same molecule?
A: marked decrease in the rate of E2 loading

Q: And the “formation of Ube2g2~Ub” value ([10]; in presence of G2BR (discussion))?
A: substantial delay in formation of Ube2g2~Ub

Q: And the “G2BR binding to Ube2g2Δ96-108” value [11]?
A: G2BR binding was retained

Q: For ubiquitin, which Kd [12] is on record?
A: ~300 µM

Q: With G2BRΔN (peptide) as the molecule, how does the Kd [13] read?
A: 0.74 µM

Q: And the dH [13]?
A: -2.34 kcal/mol

Q: Which Kd [14] does the source give for “gp78 RING finger (aa 313-380) (from UniProt Q9UKV5 313-380) (domain or fragment)” here?
A: 29 µM

Q: With G2BRΔC (peptide) as the molecule, how does the Kd [15] read?
A: 192 µM

Q: With B1 as the molecule, how does the “stoichiometry N” value [16] read?
A: 1

Q: For B2, which Kd [17] is on record?
A: 3 ± 1 µM

Q: What about the Kd [18] of the same molecule?
A: 144 ± 10 µM

Q: What about the “loss of Ub-bound Ube2g2” value [19] of the same molecule?
A: markedly accelerated

Q: What about the “NMR Exchange timescale” value [4] of the same molecule?
A: fast exchange

Q: And the “NMR Exchange timescale” value ([4]; listed as gp78-RING)?
A: fast

Q: What about the “decrease of Kd of gp78 RING finger for Ube2g2 in presence of G2BR” value ([4]; Ube2g2:G2BR versus Ube2g2) of the same molecule?
A: ~ 48 fold

Q: And the Kd ([20]; 50 mM Tris, 2 mM TCEP)?
A: 29 µM

Q: And the “NMR Exchange timescale” value [20]?
A: fast

Q: And the “NMR Exchange timescale” value [21]?
A: fast exchange

Q: What about the “NMR Exchange timescale” value ([21]; listed as gp78-RING) of the same molecule?
A: fast

Q: With B3 as the molecule, how does the “stoichiometry N” value [22] read?
A: 1

Q: And the Kd [23]?
A: < 1 µM

Q: And the Kd [24]?
A: 0.021 ± 0.004 µM

Q: What about the dH [24] of the same molecule?
A: -13.456 ± 0.00239 kcal/mol
